In one data set the target is Bacterial 70S ribosome. Put plainly: Inhibition of ribosome-mediated protein synthesis in Mycobacterium smegmatis. The format is subcellular, Mycolicibacterium smegmatis.
Data set [1] is described as follows: Toxicity in Sprague-Dawley rat assessed as maximum tolerated dose administered as iv bolus injection for 5 sec. The format is organism-based. To be noted: in vivo. In short, it runs like this: (§1)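 Rats given single intravenous doses either as a bolus over 5 or 30 seconds or as a timed infusion (minutes, per line). The highest dose tolerated without acute toxicity was recorded as MTD in mg/kg.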

The test system of data set [2] is Mycobacterium tuberculosis. Put plainly: Antibacterial activity against Mycobacterium tuberculosis H37Rv by whole cell MIC assay. Type of data set: functional, organism-based.
Data set [3] in a line: Prodrug conversion in rat plasma assessed as 2-(5-chloropyridin-2-yl)-N-((2R,4R,4aS,5aR,6S,7S,8R,9S,9aR,10aS)-4a,7,9-trihydroxy-2-methyl-6,8-bis(methylamino)decahydro-2H-benzo[b]pyrano[2,3-e][1,4]dioxin-4-yl)acetamide formation by measuring half-life at 0.1 to 1 microg/ml. Type of data set: ADME, cell-free. As to conditions: dose 0.1-1 µg/ml. The gist of the method:
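Prodrug incubated in vitro in fresh rat plasma. Appearance of the parent drug was followed over time to give a conversion half-life.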

The nature of data set [4]: Stability of compound in plasmaLyte A and milli-Q water mixture measured for >=6 hrs at room temperature by LC-MS/MS analysis. The format is physicochemical. To be noted: buffer. In short, it runs like this: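 Prodrug held in dosing vehicle alone at room temperature for at least 6 hours, with compound integrity monitored over time.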
Data set [5] can be described thus: Prodrug conversion in male Sprague-Dawley rat assessed as AUC of 2-(5-chloropyridin-2-yl)-N-((2R,4R,4aS,5aR,6S,7S,8R,9S,9aR,10aS)-4a,7,9-trihydroxy-2-methyl-6,8-bis(methylamino)decahydro-2H-benzo[b]pyrano[2,3-e][1,4]dioxin-4-yl)acetamide at 10 mg/kg, iv administered as bolus injection and measured after 48 hrs by LC-MS/MS analysis. The format is ADME, organism-based. To be noted: in vivo. In short, it runs like this: (§2)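 Rats dosed once by 10 mg/kg i.v. bolus with either the parent spectinamide or the phosphate prodrug at an equivalent molar amount. Plasma parent-drug concentration-time profiles gave AUC, Cmax, clearance, Vss and terminal half-life, reported as mean ± spread.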

Data set [6] can be described thus: Prodrug conversion in male Sprague-Dawley rat assessed as Cmax of 2-(5-chloropyridin-2-yl)-N-((2R,4R,4aS,5aR,6S,7S,8R,9S,9aR,10aS)-4a,7,9-trihydroxy-2-methyl-6,8-bis(methylamino)decahydro-2H-benzo[b]pyrano[2,3-e][1,4]dioxin-4-yl)acetamide at 10 mg/kg, iv administered as bolus injection and measured after 48 hrs by LC-MS/MS analysis. The format is ADME, organism-based. As to conditions: in vivo. The gist of the method:
as §2

Data set [7] in a line: Prodrug conversion in male Sprague-Dawley rat assessed as clearance of 2-(5-chloropyridin-2-yl)-N-((2R,4R,4aS,5aR,6S,7S,8R,9S,9aR,10aS)-4a,7,9-trihydroxy-2-methyl-6,8-bis(methylamino)decahydro-2H-benzo[b]pyrano[2,3-e][1,4]dioxin-4-yl)acetamide at 10 mg/kg, iv administered as bolus injection and measured after 48 hrs by LC-MS/MS analysis. Type of data set: ADME, organism-based. As to conditions: in vivo. The gist of the method: as §2

Data set [8] in a line: Prodrug conversion in male Sprague-Dawley rat assessed as volume of distribution at steady state of 2-(5-chloropyridin-2-yl)-N-((2R,4R,4aS,5aR,6S,7S,8R,9S,9aR,10aS)-4a,7,9-trihydroxy-2-methyl-6,8-bis(methylamino)decahydro-2H-benzo[b]pyrano[2,3-e][1,4]dioxin-4-yl)acetamide at 10 mg/kg, iv administered as bolus injection and measured after 48 hrs by LC-MS/MS analysis. Type of data set: ADME, organism-based. To be noted: in vivo. In short, it runs like this:
as §2

The nature of data set [9]: Prodrug conversion in male Sprague-Dawley rat assessed as half-life of 2-(5-chloropyridin-2-yl)-N-((2R,4R,4aS,5aR,6S,7S,8R,9S,9aR,10aS)-4a,7,9-trihydroxy-2-methyl-6,8-bis(methylamino)decahydro-2H-benzo[b]pyrano[2,3-e][1,4]dioxin-4-yl)acetamide at 10 mg/kg, iv administered as bolus injection and measured after 48 hrs by LC-MS/MS analysis. The format is ADME, organism-based. To be noted: in vivo. In short, it runs like this: as §2

A short description of data set [10]: Toxicity in Sprague-Dawley rat assessed as maximum tolerated dose administered as iv bolus injection for 30 sec. Type of data set: organism-based. To be noted: in vivo. The gist of the method:
as §1

Data set [11] in a line: Toxicity in Sprague-Dawley rat assessed as maximum tolerated dose administered via iv infusion for 5 mins. The format is organism-based. As to conditions: in vivo. The gist of the method:
as §1

The nature of data set [12]: Toxicity in Sprague-Dawley rat assessed as maximum tolerated dose administered via iv infusion for 15 mins. Type of data set: organism-based. As to conditions: in vivo. The gist of the method:
as §1

Data set [13] in a line: AUC in male Sprague-Dawley rat at 10 mg/kg, iv administered as bolus injection and measured after 48 hrs by LC-MS/MS analysis. The format is ADME, organism-based. To be noted: in vivo. In short, it runs like this: as §2
Data set [14] is described as follows: Cmax in male Sprague-Dawley rat at 10 mg/kg, iv administered as bolus injection and measured after 48 hrs by LC-MS/MS analysis. As to conditions: in vivo. The format is ADME, organism-based. In short, it runs like this: as §2
Data set [15] in a line: Clearance in male Sprague-Dawley rat at 10 mg/kg, iv administered as bolus injection and measured after 48 hrs by LC-MS/MS analysis. The format is ADME, organism-based. To be noted: in vivo. The gist of the method: as §2
Data set [16] is described as follows: Volume of distribution at steady state in male Sprague-Dawley rat at 10 mg/kg, iv administered as bolus injection and measured after 48 hrs by LC-MS/MS analysis. Type of data set: ADME, organism-based. To be noted: in vivo, read-out: Vdss. The gist of the method:
as §2

The nature of data set [17]: Half life in male Sprague-Dawley rat at 10 mg/kg, iv administered as bolus injection and measured after 48 hrs by LC-MS/MS analysis. Type of data set: ADME, organism-based. To be noted: in vivo. In short, it runs like this:
as §2

A short description of data set [18]: Toxicity in Sprague-Dawley rat assessed as maximum tolerated dose administered via iv infusion for 30 mins. To be noted: in vivo. The format is organism-based. In short, it runs like this: as §1

Calls of active or inactive are those of the source. No cut-off for these calls is given here.

For the compound `CN[C@@H]1[C@H](O)[C@H](NC)[C@H]2O[C@@]3(O)C(=O)C[C@@H](C)O[C@H]3O[C@@H]2[C@H]1O` [SPECTINOMYCIN], the half-maximal inhibitory concentration (IC50) on Bacterial 70S ribosome was 1.08 µM.
For the compound `CN[C@@H]1[C@H](O)[C@H](NC)[C@H]2O[C@]3(O)[C@H](O[C@@H]2[C@H]1O)O[C@H](C)C[C@H]3NC(=O)Cc1ccc(OP(=O)(O)O)cn1`, the MTD at 5 s in data set [1] was greater than 500 mg/kg. Moreover, the result in [2] was inactive. The compound also had a concentration for half-maximal inhibition (IC50) against Bacterial 70S ribosome of 12.2 µM. In addition, the t1/2 in data set [3] is 19 min; in [9], 23.4 min. The Stability entry in data set [4] is “Stable”. In addition, the area under the curve (AUC) in data set [5] was 18500 ng·h/mL. The highest concentration (Cmax) in data set [6] is 38900 ng/mL. Further, in data set [7], the CL was found to be 9.1 mL/min/kg. The Vdss in data set [8] is 0.322 L/kg.
For the compound `CN[C@@H]1[C@H](O)[C@H](NC)[C@H]2O[C@]3(O)[C@H](O[C@@H]2[C@H]1O)O[C@H](C)C[C@H]3NC(=O)Cc1ccc(O)cn1`, the maximal tolerated dose (MTD) at 5 s in data set [1] is 200 mg/kg. Further, the MTD at 0.5 min in data set [10] came to 200 mg/kg. Besides, in [11], the MTD at 5 min came out at 350 mg/kg. Also, the maximal tolerated dose (MTD) at 0.25 h in [12] was greater than 500 mg/kg. Besides, 1.79 µM corresponded to half-maximal inhibition against Bacterial 70S ribosome (IC50). In addition, in [13], the exposure (AUC) at 48 h turned out to be 22000 ng·h/mL. The Cmax in data set [14] was found to be 47000 ng/mL. In [15], this compound gave a clearance of 7.72 mL/min/kg. Also, in [16], the Vd worked out at 0.494 L/kg. Besides, the half-life in data set [17] was 23.5 min.
Consider `CN[C@@H]1[C@H](O)[C@H](NC)[C@H]2O[C@]3(O)[C@H](O[C@@H]2[C@H]1O)O[C@H](C)C[C@H]3NC(=O)Cc1ccc(Cl)cn1`, for which the maximum tolerated dose (MTD) at 5 s in [1] was 75 mg/kg. Moreover, in [10], the maximal tolerated dose (MTD) at 0.5 min was 100 mg/kg. In addition, the MTD at 5 min in [11] came out at 100 mg/kg. For the same compound, in data set [12], the MTD at 0.25 h came out at 150 mg/kg. Besides, the MTD at 0.5 h in data set [18] was 300 mg/kg.

One may read the IC50 as the point on the concentration scale where inhibition reaches its midpoint. What is called MTD is the highest dose tested that stayed within the study's limit of toxicity. The term AUC denotes concentration integrated over time. As usually defined, the Cmax is the highest concentration seen after dosing. The Vdss is a proportionality between amount in the body and measured concentration, not a real space. Broadly, the clearance is the rate of elimination divided by the concentration. The low end stands for a low capacity for elimination, the high end for a high capacity for elimination. For orientation: half-life means how long it takes for the measured level to halve.

Values taken from ChEMBL document CHEMBL6092133, “Enhancing the therapeutic window for Spectinamide anti-tuberculosis Agents: Synthesis, Evaluation, and activation of phosphate prodrug 3408” (Bioorg Med Chem Lett, 2024).
